Molecules are shown by their SMILES. Calls of active or inactive are those of the source. No cut-off for these calls is given here.

Test [1] has as its system Escherichia coli. The experiment in a line: Antimicrobial activity against Escherichia coli ATCC 25922 assessed as zone of inhibition at 2862 uM incubated overnight at 37 degC. Format: functional, organism-based. The procedure, abridged:
(§1)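 Pure isolates screened against a panel of five bacteria and one fungus, each at a single concentration within 1639–5230 μM. A commercial antibiotic and antifungal agent were tested in parallel as references. Growth inhibition was recorded as the zone of inhibition.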

In test [2] the test system is Pseudomonas aeruginosa. Briefly: Antimicrobial activity against Pseudomonas aeruginosa ATCC 27853 assessed as zone of inhibition at 2862 uM incubated overnight at 37 degC. Format: functional. Conditions: read-out: IZ. A digest of the protocol:
as §1

In test [3] the test system is Staphylococcus aureus. Briefly: Antimicrobial activity against Staphylococcus aureus ATCC 25923 assessed as zone of inhibition at 2862 uM incubated overnight at 37 degC. Conditions: read-out: IZ. It is filed as functional. The procedure, abridged: as §1
Test [4] deals with Streptococcus pyogenes. Briefly: Antimicrobial activity against Streptococcus pyogenes 345/1 assessed as zone of inhibition at 2862 uM incubated overnight at 37 degC. It is filed as functional. The following applies: read-out: IZ. The procedure, abridged:
as §1

Test [5] relates to Staphylococcus aureus. Briefly: Antimicrobial activity against methicillin-resistant Staphylococcus aureus 344/2-32 assessed as zone of inhibition at 2862 uM incubated overnight at 37 degC. It is filed as functional. Conditions: read-out: IZ.

In the case of `CC1(C)S[C@@H]2[C@H](NC(=O)[C@H](N)c3ccccc3)C(=O)N2[C@H]1C(=O)O` [AMPICILLIN], the “inhibition zone (IZ)” value in test [1] was “inactive”. Besides, the zone of inhibition at 2862 µM in test [2] is 2 mm; in test [3], 15 mm; in test [4] it was 20 mm; in test [5] it was 3 mm.

For the origin of these results see ChEMBL document CHEMBL3593182, “Phytochemical Investigation of the Constituents Derived from the Australian Plant Macropidia fuliginosa” (2015).
